Reference: ChEMBL document CHEMBL1140738, “New trisubstituted 1,2,4-triazole derivatives as potent ghrelin receptor antagonists. 3. Synthesis and pharmacological in vitro and in vivo evaluations” (J Med Chem, 2008)
Activity calls are given as the source filed them. No cut-off for these calls is given here. Where a SMILES comes first, the peptide text is derived from it. [ ]: non-standard residue; d: D form. dTrp(2-Me) = Cc1[nH]c2ccccc2c1C[C@@H](N)C(=O)O

How the values were obtained:
[1] = biological target: T1, Growth hormone secretagogue receptor type 1 (Homo sapiens, UniProt Q92847); assay: Displacement of 125I]-His9-ghrelin from human GHSR1a expressed in LLCPK1 cells; assay type: cell-based, LLC-PK1
T1 sequence (Q92847 whole entry): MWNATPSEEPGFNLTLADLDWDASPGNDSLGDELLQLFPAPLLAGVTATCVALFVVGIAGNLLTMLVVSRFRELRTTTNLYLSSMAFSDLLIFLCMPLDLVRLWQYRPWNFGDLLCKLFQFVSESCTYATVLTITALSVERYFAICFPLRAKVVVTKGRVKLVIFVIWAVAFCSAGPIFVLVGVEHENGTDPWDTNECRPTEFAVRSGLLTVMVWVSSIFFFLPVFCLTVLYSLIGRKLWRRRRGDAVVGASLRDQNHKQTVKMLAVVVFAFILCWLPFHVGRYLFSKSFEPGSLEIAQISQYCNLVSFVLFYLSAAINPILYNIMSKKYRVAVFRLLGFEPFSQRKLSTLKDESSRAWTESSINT
How it was run: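 Competition binding with membranes from LLC PK-1 cells transiently transfected with human GHS-R1a, incubated with 125I-His9-ghrelin and increasing concentrations of compound.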

[2] = biological target: T1, Growth hormone secretagogue receptor type 1; assay: Agonist activity at GHSR1a expressed in CHO cells assessed as accumulation of intracellular calcium level at 10 uM relative to ghrelin; assay type: functional, cell-based
How it was run: (§1)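 CHO cells transiently expressing GHS-R1a; intracellular Ca2+ accumulation read as fluorescence output. Increasing agonist concentrations were tested for dose-response; single-point activation at 10^-5 M is expressed as percent of the maximal response to ghrelin at 10^-7 M (100%).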

[3] = biological target: T1, Growth hormone secretagogue receptor type 1; assay: Antagonist activity at GHSR1a expressed in CHO cells assessed as inhibition of ghrelin induced accumulation of intracellular calcium; assay type: functional, cell-based
How it was run: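 Antagonism measured in CHO cells transiently transfected with GHS-R1a: ghrelin dose-response curves of [Ca2+]i accumulation (fluorescence) run in the presence of various concentrations of test compound.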

Rattus norvegicus [4] = assay: Inhibition of hexarelin induced food intake per 100 gm of body weight in rat at 20 ug/kg, sc after 2 hrs; assay type: functional
How it was run: (§2)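 Rats dosed subcutaneously with compound (160 µg/kg alone, or graded 20, 80, 160, 320 µg/kg) with or without hexarelin 80 µg/kg sc. Cumulative food intake at 2 and 6 h expressed as g food per 100 g body weight; % variation versus hexarelin at 6 h = 100 × (compound+hexarelin − hexarelin)/hexarelin.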

Rattus norvegicus [5] = assay: Effect on growth hormone secretion in infant rat at 80 ug/kg, sc at 160 ug/kg, sc in presence of hexarelin; assay type: functional
How it was run: (§3)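 Infant rats given sc injection of compound at 160 µg/kg and/or hexarelin at 80 µg/kg; plasma rat GH measured (ng/mL).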

Rattus norvegicus [6] = assay: Inhibition of hexarelin induced food intake per 100 gm of body weight in rat at 80 ug/kg, sc after 2 hrs; assay type: functional; how it was run: as §2
Rattus norvegicus [7] = assay: Inhibition of hexarelin induced food intake per 100 gm of body weight in rat at 20 ug/kg, sc after 6 hrs; assay type: functional; how it was run: as §2
Rattus norvegicus [8] = assay: Inhibition of hexarelin induced food intake per 100 gm of body weight in rat at 160 ug/kg, sc after 2 hrs; assay type: functional; how it was run: as §2
Rattus norvegicus [9] = assay: Effect on growth hormone secretion at 160 ug/kg, sc; assay type: functional; how it was run: as §3
Rattus norvegicus [10] = assay: Inhibition of hexarelin induced food intake per 100 gm of body weight in rat at 160 ug/kg, sc after 6 hrs; assay type: functional; how it was run: as §2
Rattus norvegicus [11] = assay: Inhibition of hexarelin induced food intake per 100 gm of body weight in rat at 320 ug/kg, sc after 2 hrs; assay type: functional; how it was run: as §2
Rattus norvegicus [12] = assay: Inhibition of hexarelin induced food intake per 100 gm of body weight in rat at 80 ug/kg, sc after 6 hrs; assay type: functional; how it was run: as §2
Rattus norvegicus [13] = assay: Inhibition of hexarelin induced food intake per 100 gm of body weight in rat at 320 ug/kg, sc after 6 hrs; assay type: functional; how it was run: as §2
[14] = biological target: T1, Growth hormone secretagogue receptor type 1; assay: Agonist activity at GHSR1a expressed in CHO cells assessed as accumulation of intracellular calcium level; assay type: functional, cell-based; how it was run: as §1
[15] = biological target: Substance-P receptor (Homo sapiens) (UniProt P25103); assay: Binding affinity at tachykinin 2 receptor at 10 uM
Substance-P receptor (Homo sapiens), sequence (P25103 whole entry): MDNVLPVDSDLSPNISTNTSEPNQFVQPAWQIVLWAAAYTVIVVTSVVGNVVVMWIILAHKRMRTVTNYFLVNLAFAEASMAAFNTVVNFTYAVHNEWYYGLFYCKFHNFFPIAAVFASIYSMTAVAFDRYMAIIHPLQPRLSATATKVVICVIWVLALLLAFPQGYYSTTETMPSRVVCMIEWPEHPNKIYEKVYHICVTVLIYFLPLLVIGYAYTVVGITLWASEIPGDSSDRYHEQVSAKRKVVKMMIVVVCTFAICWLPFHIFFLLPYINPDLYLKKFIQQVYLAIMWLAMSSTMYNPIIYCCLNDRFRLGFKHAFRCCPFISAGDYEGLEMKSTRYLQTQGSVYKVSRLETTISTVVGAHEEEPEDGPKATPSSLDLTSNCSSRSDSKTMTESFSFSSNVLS

[16] = biological target: T2, Cholecystokinin receptor type A (Homo sapiens) (UniProt P32238); assay: Binding affinity at CCK1 receptor at 10 uM
T2 sequence (whole entry): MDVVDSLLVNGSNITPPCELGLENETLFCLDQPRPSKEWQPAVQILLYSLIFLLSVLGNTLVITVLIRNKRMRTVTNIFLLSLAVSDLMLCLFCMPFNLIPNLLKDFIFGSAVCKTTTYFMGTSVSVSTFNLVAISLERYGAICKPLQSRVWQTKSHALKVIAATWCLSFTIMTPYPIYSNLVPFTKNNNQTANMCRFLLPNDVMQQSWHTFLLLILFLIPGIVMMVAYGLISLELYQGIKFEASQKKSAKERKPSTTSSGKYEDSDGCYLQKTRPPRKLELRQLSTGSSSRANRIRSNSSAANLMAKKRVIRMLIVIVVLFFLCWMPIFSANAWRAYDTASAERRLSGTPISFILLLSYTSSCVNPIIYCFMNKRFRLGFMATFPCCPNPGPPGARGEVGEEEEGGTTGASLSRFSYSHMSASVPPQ

Rattus norvegicus [17] = assay: Inhibition of hexarelin induced food intake in rat at 80 ug/kg, sc; assay type: functional
Rattus norvegicus [18] = assay: Inhibition of hexarelin induced food intake in rat at 20 ug/kg, sc; assay type: functional
[19] = biological target: Vasopressin V1a receptor (Homo sapiens) (UniProt P37288); assay: Binding affinity at vasopressin 1a receptor at 10 uM
Vasopressin V1a receptor (Homo sapiens), sequence (P37288 whole entry, looked up): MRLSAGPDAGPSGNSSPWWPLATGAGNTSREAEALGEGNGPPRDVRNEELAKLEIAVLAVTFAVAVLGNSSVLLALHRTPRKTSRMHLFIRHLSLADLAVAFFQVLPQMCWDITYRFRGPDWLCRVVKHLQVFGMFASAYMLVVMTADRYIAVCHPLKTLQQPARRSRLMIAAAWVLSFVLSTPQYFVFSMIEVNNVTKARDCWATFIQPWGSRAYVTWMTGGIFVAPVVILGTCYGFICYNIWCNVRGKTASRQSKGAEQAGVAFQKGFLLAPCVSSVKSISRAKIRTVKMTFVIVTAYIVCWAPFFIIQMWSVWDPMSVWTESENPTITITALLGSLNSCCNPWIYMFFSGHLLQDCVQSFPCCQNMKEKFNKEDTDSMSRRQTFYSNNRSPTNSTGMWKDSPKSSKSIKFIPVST

[20] = biological target: Motilin receptor (Homo sapiens) (UniProt O43193); assay: Binding affinity at motilin receptor at 10 uM
Motilin receptor (Homo sapiens), sequence (O43193 whole entry): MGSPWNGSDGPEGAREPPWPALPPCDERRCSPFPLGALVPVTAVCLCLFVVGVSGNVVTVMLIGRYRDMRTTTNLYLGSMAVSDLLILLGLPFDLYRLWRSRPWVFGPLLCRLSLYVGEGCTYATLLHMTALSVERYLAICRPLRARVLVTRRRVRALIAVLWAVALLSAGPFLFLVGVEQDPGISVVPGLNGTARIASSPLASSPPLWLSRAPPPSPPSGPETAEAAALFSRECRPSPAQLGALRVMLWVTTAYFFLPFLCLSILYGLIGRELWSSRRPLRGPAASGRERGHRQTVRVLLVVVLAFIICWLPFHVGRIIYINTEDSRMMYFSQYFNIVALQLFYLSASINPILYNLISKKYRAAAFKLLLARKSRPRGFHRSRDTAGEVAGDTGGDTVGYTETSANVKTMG

Rattus norvegicus [21] = assay: Effect on growth hormone secretion in infant rat at 80 ug/kg, sc; assay type: functional; how it was run: as §3
Rattus norvegicus [22] = assay: Effect on food intake per 100 gm of body weight in rat at 80 ug/kg, sc after 2 hrs; assay type: functional; how it was run: as §2
Rattus norvegicus [23] = assay: Effect on food intake per 100 gm of body weight in rat at 80 ug/kg, sc after 6 hrs; assay type: functional; how it was run: as §2

| Structure (SMILES) | IC50 [1] [µM] | Activity [2] [%] | Kb [3] [µM] | other results |
| --- | --- | --- | --- | --- |
| COc1ccc(Cn2c(CCc3c[nH]c4ccccc34)nnc2[C@@H](Cc2c[nH]c3ccccc23)NC(=O)c2ccccn2)c(OC)c1 | 0.0018 | 0 | 0.019 |  |
| CCc1ccc(Cn2c(CCc3ccccc3)nnc2[C@@H](Cc2c[nH]c3ccccc23)NC(=O)Cc2ccccn2)cc1 | 0.051 | 0 | 0.124 |  |
| COc1ccc(Cn2c(CCc3ccccc3)nnc2[C@@H](Cc2c[nH]c3ccccc23)NC(=O)Cc2ccccn2)cc1 | 0.003 | 6 | 0.006 |  |
| COc1ccc(Cn2c(CCc3ccccc3)nnc2[C@@H](Cc2c[nH]c3ccccc23)NC(=O)c2ccccn2)cc1 | 0.0007 | 0 | 0.012 |  |
| CCc1ccc(Cn2c(CCc3ccccc3)nnc2[C@@H](Cc2c[nH]c3ccccc23)NC(=O)c2cnccn2)cc1 | 0.089 | 0 | 0.076 |  |
| COc1ccc(Cn2c(CCc3c[nH]c4ccccc34)nnc2[C@@H](Cc2c[nH]c3ccccc23)NC(=O)C2CCNCC2)cc1 | 0.0006 |  |  | EC50 [14]: 0.0016 µM |
| COc1ccc(Cn2c(CCc3ccccc3)nnc2[C@@H](Cc2c[nH]c3ccccc23)NC(=O)c2ccccn2)c(OC)c1 | 0.0011 | 0 | 0.025 | Activity (Rattus norvegicus [4]): 0.56 g; Activity [15]: Active; Activity (Rattus norvegicus [5]): 138.39 ng/mL; Activity (Rattus norvegicus [6]): 0.02 g; Activity (Rattus norvegicus [7]): 0.56 g; Activity (Rattus norvegicus [8]): 0.21 g; Activity (Rattus norvegicus [9]): 13.06 ng/mL; Activity (Rattus norvegicus [10]): 0.21 g; Activity [16]: Active; inhibition in vivo at 0.08 mg/kg (Rattus norvegicus [17]): -98%; Activity (Rattus norvegicus [11]): 1.23 g; Activity (Rattus norvegicus [12]): 0.02 g; inhibition in vivo at 0.02 mg/kg (Rattus norvegicus [18]): -44%; Activity (Rattus norvegicus [13]): 1.23 g; Activity [19]: Active; Activity [20]: Active |
| COc1ccc(Cn2c(CCc3c[nH]c4ccccc34)nnc2[C@@H](Cc2c[nH]c3ccccc23)NC(=O)C(C)(C)N)c(OC)c1 | 0.108 | 0 | 0.014 |  |
| COc1ccc(Cn2c(CCc3ccccc3)nnc2[C@@H](Cc2c[nH]c3ccccc23)NC(=O)c2ccncc2)c(OC)c1 | 0.058 | 0 | 0.093 |  |
| COc1ccc(Cn2c(CCc3ccccc3)nnc2[C@@H](Cc2c[nH]c3ccccc23)NC(=O)Cc2ccncc2)cc1 | 0.27 | 6 |  |  |
| COc1ccc(Cn2c(CCc3c[nH]c4ccccc34)nnc2[C@@H](Cc2c[nH]c3ccccc23)NC(=O)[C@H]2CCCC[C@H]2N)c(OC)c1 | 0.14 | 4 | 0.14 |  |
| COc1ccc(Cn2c(CCc3ccccc3)nnc2[C@@H](Cc2c[nH]c3ccccc23)NCc2ccccc2)c(OC)c1 | > 1 | 20 |  |  |
| COc1ccc(Cn2c(CCc3c[nH]c4ccccc34)nnc2[C@@H](Cc2c[nH]c3ccccc23)NC(=O)c2ccccn2)cc1 | 0.0019 | 0 | 0.102 |  |
| COc1ccc(Cn2c(CCc3ccccc3)nnc2[C@@H](Cc2c[nH]c3ccccc23)NC(=O)C(C)(C)N)cc1 | 0.011 | 0 | 0.005 | Activity (Rattus norvegicus [5]): 220.52 ng/mL; Activity (Rattus norvegicus [9]): 5.28 ng/mL |
| O=C(Cc1ccccn1)N[C@H](Cc1c[nH]c2ccccc12)c1nnc(CCc2ccccc2)n1-c1ccccc1 | 0.7 | 0 |  |  |
| Cc1[nH]c2ccccc2c1C[C@@H](NC(=O)[C@@H](N)Cc1c[nH]cn1)C(=O)N[C@@H](C)C(=O)N[C@@H](Cc1c[nH]c2ccccc12)C(=O)N[C@H](Cc1ccccc1)C(=O)N[C@@H](CCCCN)C(N)=O [EXAMORELIN] (H-H[dTrp(2-Me)]AW[dF]K-NH2) |  |  |  | Activity (Rattus norvegicus [21]): 253.82 ng/mL; Activity (Rattus norvegicus [22]): 1.06 g; Activity (Rattus norvegicus [23]): 1.45 g |
| CCc1ccc(Cn2c(CCc3ccccc3)nnc2[C@@H](Cc2c[nH]c3ccccc23)NC(=O)c2ccncc2)cc1 | > 1 | 0 |  |  |
| COc1ccc(Cn2c(CCc3ccccc3)nnc2[C@@H](Cc2c[nH]c3ccccc23)NC(=O)CCc2cccnc2)cc1 | 0.177 | 5 |  |  |
| COc1ccc(Cn2c(CCc3c[nH]c4ccccc34)nnc2[C@@H](Cc2c[nH]c3ccccc23)NC(=O)Cc2ccccn2)c(OC)c1 | 0.034 | 0 | 0.014 |  |

Now from value to molecule, other results behind:

| IC50 [1] [µM] | Activity [2] [%] | Kb [3] [µM] | Structure (SMILES) | other results |
| --- | --- | --- | --- | --- |
| 0.48 | 3 |  | CCc1ccc(Cn2c(CCc3ccccc3)nnc2[C@@H](Cc2c[nH]c3ccccc23)NC(=O)Cc2cccnc2)cc1 |  |
| 0.3 | 1 |  | COc1ccc(-n2c(CCc3ccccc3)nnc2[C@@H](Cc2c[nH]c3ccccc23)NC(=O)c2cnccn2)c(OC)c1 |  |
| 0.0185 | 0 | 0.097 | COc1ccc(Cn2c(CCc3c[nH]c4ccccc34)nnc2[C@@H](Cc2c[nH]c3ccccc23)NC(=O)c2cnccn2)c(OC)c1 | Activity (Rattus norvegicus [4]): 0.66 g; Activity (Rattus norvegicus [5]): 173.61 ng/mL; Activity (Rattus norvegicus [6]): 0.23 g; Activity (Rattus norvegicus [7]): 0.66 g; inhibition in vivo at 0.02 mg/kg (Rattus norvegicus [7]; Rattus norvegicus, sc, 6 h): 47%; Activity (Rattus norvegicus [8]): 0.29 g; Activity (Rattus norvegicus [9]): 15.32 ng/mL; Activity (Rattus norvegicus [10]): 0.31 g; Activity (Rattus norvegicus [11]): 0.2 g; Activity (Rattus norvegicus [12]): 0.23 g; Activity (Rattus norvegicus [13]): 0.21 g |
| 0.096 | 0 | 0.034 | CCc1ccc(-n2c(CCc3c[nH]c4ccccc34)nnc2[C@@H](Cc2c[nH]c3ccccc23)NC(=O)Cc2ccccn2)cc1 |  |
| 0.049 | 0 | 0.129 | CCc1ccc(-n2c(CCc3c[nH]c4ccccc34)nnc2[C@@H](Cc2c[nH]c3ccccc23)NC(=O)c2ccccn2)cc1 |  |
| 0.06 | 0 | 0.017 | COc1ccc(Cn2c(CCc3ccccc3)nnc2[C@@H](Cc2c[nH]c3ccccc23)NC(=O)C(C)(C)N)c(OC)c1 |  |
| 0.0118 | 31 |  | COc1ccc(Cn2c(CCc3ccccc3)nnc2[C@@H](Cc2c[nH]c3ccccc23)NC(=O)c2ccccc2)c(OC)c1 | EC50 [14]: 0.016 µM |
| 0.033 | 0 | 0.065 | COc1ccc(-n2c(CCc3ccccc3)nnc2[C@@H](Cc2c[nH]c3ccccc23)NC(=O)c2ccccn2)c(OC)c1 |  |
| 0.067 | 0 | 0.513 | CCc1ccc(Cn2c(CCc3ccccc3)nnc2[C@@H](Cc2c[nH]c3ccccc23)NC(=O)c2ccccn2)cc1 |  |
| 0.061 | 4 | 0.041 | O=C(Cc1ccccn1)N[C@H](Cc1c[nH]c2ccccc12)c1nnc(CCc2c[nH]c3ccccc23)n1Cc1ccccc1 |  |
| 0.16 | 0 |  | O=C(N[C@H](Cc1c[nH]c2ccccc12)c1nnc(CCc2c[nH]c3ccccc23)n1-c1ccccc1)c1ccccn1 |  |
| 0.076 | 3 | 0.01 | COc1ccc(Cn2c(CCc3c[nH]c4ccccc34)nnc2[C@@H](Cc2c[nH]c3ccccc23)NC(=O)Cc2ccncc2)cc1 |  |
| 0.105 | 0 |  | O=C(N[C@H](Cc1c[nH]c2ccccc12)c1nnc(CCc2ccccc2)n1-c1ccccc1)c1ccccn1 |  |
| 0.029 | 3 | 0.093 | COc1ccc(Cn2c(CCc3ccccc3)nnc2[C@@H](Cc2c[nH]c3ccccc23)NC(=O)Cc2cccnc2)cc1 |  |
| 0.22 | 0 |  | COc1ccc(Cn2c(CCc3ccccc3)nnc2[C@@H](Cc2c[nH]c3ccccc23)NC(=O)c2ccncc2)cc1 |  |
